Experimental data published in ChEMBL document CHEMBL1135573, “New stereocontrolled synthesis and biological evaluation of 5-(1'-hydroxyalkyl)-3-methylidenetetrahydro-2-furanones as potential cytotoxic agents” (J Med Chem, 2002).

What was measured:
L1210 = test: Compound was evaluated for in vitro cytotoxic activity against mouse L-1210 leukemia cell line; type: functional, cell-based
HL-60 = test: Compound was evaluated for in vitro cytotoxic activity against human HL-60 leukemia cell line; type: functional, cell-based
[1] = Partition coefficient (logP); type: physicochemical; conditions: octanol/water
Method in brief: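 log P (1-octanol/water) computed with a standard software package. For one analogue it was also measured by a spectrophotometric method.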

Compound `C=C1C[C@H]([C@H](C)O)OC1=O` has an IC50 (L1210; Mus musculus, L1210) of 17.3 µM and an IC50 (HL-60; Homo sapiens, HL-60) of 46.8 µM.

In the case of `C=C1C[C@H]([C@@H](O)c2ccccc2)OC1=O`, the IC50 (L1210; Mus musculus, L1210) is reported as 7.5 µM and the IC50 (HL-60; Homo sapiens, HL-60) is reported as 41.2 µM.

With `C=C1C[C@H]([C@H](O)CCC)OC1=O` the IC50 (L1210; Mus musculus, L1210) was 18.5 µM, the logP [1] was 1.59 and the IC50 (HL-60; Homo sapiens, HL-60) was 51.9 µM.

`C=C1C[C@H]([C@H](O)c2ccccc2)OC1=O` gave an IC50 (L1210; Mus musculus, L1210) of 6.9 µM, an IC50 (L1210; l1210) of 8 µM and a logP [1] of 1.8. The IC50 (HL-60; Homo sapiens, HL-60) was 36.4 µM.

For `C=C1C[C@H]([C@@H](C)O)OC1=O`, the IC50 (L1210; Mus musculus, L1210) was 19.3 µM, the logP [1] was 0.55 and the IC50 (HL-60; Homo sapiens, HL-60) was 47.3 µM.

`C=C1C[C@](C)(CO)OC1=O` showed an IC50 (L1210; Mus musculus, L1210) of 26.7 µM, a logP [1] of 0.44 and an IC50 (HL-60; Homo sapiens, HL-60) of 51.3 µM.

`C=C1C[C@H]([C@@H](O)CCC)OC1=O` gave an IC50 (L1210; Mus musculus, L1210) of 16.9 µM and an IC50 (HL-60; Homo sapiens, HL-60) of 52.6 µM.

CARBOPLATIN showed an IC50 (L1210; l1210) of 9.7 µM and an IC50 (HL-60; hl-60) of 2.9 µM.
